# Variants at the floor of the assay were thinned out.
# B1: tRNA (parent)
# chain: GUUCCGUUGGCGUAAUGGUAACGCGUCUCCCUCCUAAGGAGAAGACUGCGGGUUCGAGUCCCGUACGGAACG
# Variants of: B1
# Assay: yeast fitness relative to wild type (ratio to wild type); higher = fitter; tRNA-Arg(CCU), competitive growth, 37 C, YPD
# Outline: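 Gene amplicons from the start population and from each of six end populations were read by 100-nucleotide paired-end sequencing. Those end populations came from pooled Saccharomyces cerevisiae strains carrying tRNA-Arg(CCU) gene variants at the native locus, competed in YPD at 37°C for 24 hours. Fitness relative to wild type was worked out from changes in genotype frequencies. Genotypes needed ≥ 100 starting reads, and estimates < 0.5 were set to 0.5.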
row,Variant,yeast fitness
1,U26A A40G C49G C61A,0.626
2,U26A C60G,0.691
3,G25A U26C C29G C61A,≤ 0.5
4,U26A G38C A45U C55U,≤ 0.5
5,U26A C27U C49A U64C,≤ 0.5
6,G25C C46G C49U U64G,≤ 0.5
7,G25C G67A G68A,0.655
8,U26A C49U G58A,≤ 0.5
9,U26A A42U,0.981
10,U26A A65U,0.829
11,U26A A65G,0.822
12,U26A A43U A70U,0.838
13,G25C C29G G52A A69U,≤ 0.5
14,G25A U47C,0.93
15,G25C C31U G56A,0.616
16,U26A A40C U64C C66A,≤ 0.5
17,U26A G63C,0.683
18,U26A G63A,0.86
19,U26A C31G A36U A65U,0.681
20,G25C A43U G50A G68A,≤ 0.5
21,G25C C29A G52A G67A,≤ 0.5
22,U26A A36G A37G C46G C49U U54C A70G,0.754
23,U26A C27U C33G A36U G50A,≤ 0.5
24,G25C C34U A45C,0.54

row,Variant,yeast fitness
1,G25U C27A G41A C62U,≤ 0.5
2,G25C C27G C62U,0.597
3,U26A G58A,0.928
4,G25C G41C C46U U59C A65U,≤ 0.5
5,U26A A37C A57U,≤ 0.5
6,G25C A43U G50A A70C,≤ 0.5
7,G25C A40C,0.848
8,G25C A40G,0.645
9,G25C C30G C33U A45G U47G G50C G63A,≤ 0.5
10,G25C C30G U32G A42C C49U,0.543
11,G25C A45C C46A,0.991
12,U26A C46U A65C,0.631
13,G25C C33A,0.758
14,G25C C33G,0.662
15,G25C A43U C61G G67C,≤ 0.5
16,G25C G39C G44C,≤ 0.5
17,G25C A69C,1.07
18,U26A A45G,0.882
19,U26A A45C,0.698
20,U26A C27U G41A A65G,0.534
21,U26A A37G G48A C49G,≤ 0.5
22,G25C U26G C46G C61A A70U,≤ 0.5
23,G25C C34A,0.625
24,U26A C27G C31G G38C,≤ 0.5

row,Variant,yeast fitness
1,U26A G68C,0.82
2,U26A G68A,0.779
3,U26A C49G A70C,0.574
4,G25C C34G C61U C66G,≤ 0.5
5,U26A A43C G52U C55A,≤ 0.5
6,G25C C31A A43U U54A,≤ 0.5
7,G25C G38A A65G,1.04
8,G25C U35C,0.862
9,G25C U35A,0.604
10,U26A G41C C66A A70C,0.663
11,U26A C33A A37G,0.581
12,G25U A45C C62A,0.777
13,G25C C29U A42U,0.664
14,U26A C34U C49G C66A,≤ 0.5
15,G25C C29G C46G G51C,≤ 0.5
16,U26A A37C C61A,≤ 0.5
17,G25C U47C,0.954
18,G25C C29A,0.696
19,G25C A70G,0.873
20,G25C A70U,0.867
21,G25C A70C,1.05
22,G25C A37G A40C C61G,≤ 0.5
23,U26A G52A A70U,≤ 0.5
24,G25C C30G C60U,≤ 0.5

row,Variant,yeast fitness
1,U26A C49U C61G,≤ 0.5
2,G25C U32G G44A C46G,≤ 0.5
3,G25C C29G C46G,≤ 0.5
4,G25C C33U G50C,≤ 0.5
5,G25C C55G,≤ 0.5
6,G25C C55A,0.68
7,G25C C46A G50C,0.618
8,G25A U35C,0.942
9,G25A U35G,0.603
10,U26A G41A,0.818
11,G25U A36U,0.531
12,G25C A43C C62A U64G C66G,≤ 0.5
13,G25C C31U U35C,0.53
14,G25C U32C C46U G50A,0.667
15,U26A C31G A36U U54C C55G,≤ 0.5
16,G25C G68A A69G,0.607
17,G25C A65C,1.03
18,G25C A42G C55U,≤ 0.5
19,U26A C34G,0.618
20,G25C U47G G52A,0.549
21,U26A C27G C31U C46A A65C G68A,0.626
22,G25C U26G C46G A70U,0.62
23,U26A C66A A69C,≤ 0.5
24,G25C G41C C46U A65U,0.551

row,Variant,yeast fitness
1,G25C C31U U32A C49G C60U,≤ 0.5
2,G25C C46U G50A C66U,0.716
3,G25C G63C,0.716
4,U26A G41A C66A,≤ 0.5
5,G25C C62A,0.845
6,G25C C62U,0.999
7,G25U U59C,0.657
8,G25A G63A,0.949
9,G25A G63C,0.737
10,G25C C49U,1.01
11,G25C G39C G44C C60U G68C,≤ 0.5
12,U26A G39C,0.751
13,G25C G51A G67A,0.73
14,U26A A40C,0.755
15,G25C C61G G67C,0.527
16,G25C C29U C33U A40G G52A U59C A65U,≤ 0.5
17,U26A C34G A45G,0.517
18,G25A G58C C66U,0.778
19,U26A C27U C46G,1
20,G25A U54C,0.87
21,G25A U54G,0.566
22,G25C U28C U59C,0.694
23,U26A G44C,0.886
24,G25C A40U C49U,0.66

row,Variant,yeast fitness
1,G25C G52C,0.574
2,G25C C29G C33U G39U,≤ 0.5
3,U26A C55A A57U,≤ 0.5
4,U26A G44C C62A,0.598
5,U26A G44C C62U,0.622
6,U26A C30A A65C,0.511
7,G25A G58C A69C,1.01
8,G25C C49U C62G C66U,0.539
9,G25C A40G A65C,0.653
10,U26A C27G C30G A36U G38C C46U C49G A65U,0.573
11,G25C C31U U32A C46U,≤ 0.5
12,G25C C31G C34G C61U A69U,≤ 0.5
13,G25C G41C C46U C61G,≤ 0.5
14,U26A C34U C62A,≤ 0.5
15,U26A G41U C55U,≤ 0.5
16,G25C G41A,0.789
17,U26A C49G C61A,≤ 0.5
18,G25C U64A,0.709
19,G25C U32G A65G,≤ 0.5
20,G25A U26A C31U G38A A42G A43U G48C G68C,≤ 0.5
21,U26A U28A C31U C55U C66G,≤ 0.5
22,U26A A36G G56C,≤ 0.5
23,U26A C30G C33U,0.604
24,G25C U28C C55A,0.539

row,Variant,yeast fitness
1,U26A A43G,0.832
2,U26A A43C A45U A65C,≤ 0.5
3,U26A A43G G51C A69U,0.566
4,G25C C60A G67C,≤ 0.5
5,U26A A36C C61U,≤ 0.5
6,U26A G38C U47G G58A,≤ 0.5
7,G25C U26G C46G A69U,0.521
8,U26A C31U G68A,0.716
9,U26A C31A A37U A43U,≤ 0.5
10,G25C G39A C66U,0.504
11,G25C C46G U64G,≤ 0.5
12,G25A U28G,0.762
13,U26A C49G A69C,0.6
14,G25C A45U C60A,≤ 0.5
15,G25C U35C A42C C46A G48C C61A,≤ 0.5
16,G25C G68A,0.817
17,G25C G68C,0.796
18,G25C G56C C61G,≤ 0.5
19,U26A G44C A65G,0.573
20,G25C C49U G51A A57G,≤ 0.5
21,G25A U53A G63A,0.523
22,U26A A45G U54C,0.52
23,U26A U28A C31U G51A,≤ 0.5
